Laboratory results as given in PMC11022931 (Blood, 2022).

Columns and labels:
human platelets [1] = assay: Multiple electrode aggregometry; type: cell-based; settings: MEA, human blood; for effect on platelet aggregation induced by human plaque homogenate: plaque 833 µg/mL, AMD3465 100 nM, i[VREY]4 5 µM
mouse platelets [2] = assay: i[VREY]4-biot binding to mouse platelets, flow cytometry; type: cell-based
[3] = i[VREY]4 pharmacokinetics, plasma ELISA; type: in vivo, C57BL/6J mice; settings: C57BL/6J, mouse, ip, 75 ug
In short: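 Biotinylated test compound (75 µg) was injected i.p. into mice. Plasma levels of the biotinylated peptide were measured by ELISA at several time points after injection. Data are means ± SD.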

15N-labeled CXCL12 = 15N-labeled CXCL12 (Homo sapiens, UniProt P48061); assay: 15N HSQC NMR titration of CXCL12 with i[VREY]4; type: binding; settings: 20 µM 15N-CXCL12, i[VREY]4 20, 40, 200 µM; 25 mM KPi pH 7.1; 25 °C
[4] = target: CXCL12 on human platelets (Homo sapiens, UniProt P48061); assay: Detection of CXCL12 on human platelets with anti-CXCL12 antibodies; type: cell-based; settings: human blood, CXCL12 0.1 µg/mL or collagen 1 µg/mL
mouse platelets [5] = assay: MEA in mouse blood activated with collagen; type: cell-based; settings: 1 µg/mL collagen, 5 µM i[VREY]4, n = 6-8
In short: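 Blood came from mice with megakaryocyte-lineage Cxcl12 deletion (Pf4-Cre × Cxcl12 fl/fl, Apoe-/- background) or from Cxcl12 wt/wt controls. It was mixed with 1 µg/mL collagen with or without 5 µM test compound, and aggregation was measured by multiple electrode aggregometry (Multiplate), n=6-8 mice. Data are means ± SD.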

human platelets [6] = assay: i[VREY]4-biot binding and proximity ligation with CXCL12 on human platelets; type: cell-based; settings: flow cytometry, resting vs collagen-activated, n = 6
CXCR4 = CXCR4 internalization on human platelets, flow cytometry; type: cell-based; settings: CXCL12 0.1 µg/mL, i[VREY]4 5 µM
In short: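 Human blood diluted 1:1 with PBS and treated with recombinant CXCL12 (0.1 µg/mL), collagen (1 µg/mL) and test compound (5 µM). Platelet-surface CXCR4 was stained with anti-CXCR4 clone 12G5 and measured by flow cytometry. Data are means ± SD of independent experiments, analysed by one-way ANOVA with Tukey's multiple comparison test.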

human platelets [7] = assay: Platelet activation by PAC-1 and P-selectin staining, flow cytometry; type: cell-based; settings: human blood, remibrutinib 0.1 µM 30 minutes at 37°C, CXCL12 0.1 μg/mL, CRP-XL 0.01 μg/mL, n = 6
CXCL12 = CXCL12 (Homo sapiens, UniProt P48061); settings: read-out: KD of CXCL12 binding to CCL5; cited from earlier work

c1ccc(CNCc2ccc(CN3CCCNCCNCCCNCC3)cc2)nc1 [AMD3465, reference compound]
effect on platelet aggregation induced by human plaque homogenate (human platelets [1]): reduced

CC[C@H](C)[C@H](NC(=O)[C@H](Cc1ccc(O)cc1)NC(=O)[C@H](CCC(=O)O)NC(=O)[C@H](CCCNC(=N)N)NC(=O)[C@@H](NC(=O)[C@H](Cc1c[nH]c2ccccc12)NC(=O)[C@H](CCCCN)NC(=O)[C@H](CCCCN)NC(=O)[C@H](CCC(=O)O)NC(=O)CNC(=O)CON=C(C)CCCC(=O)NCCCC[C@@H]1NC(=O)[C@H](CCC(=O)O)NC(=O)[C@H](CCCCNC(=O)CCCC(C)=NOCC(=O)NCC(=O)N[C@@H](CCC(=O)O)C(=O)N[C@@H](CCCCN)C(=O)N[C@@H](CCCCN)C(=O)N[C@@H](Cc2c[nH]c3ccccc23)C(=O)N[C@H](C(=O)N[C@@H](CCCNC(=N)N)C(=O)N[C@@H](CCC(=O)O)C(=O)N[C@@H](Cc2ccc(O)cc2)C(=O)N[C@H](C(=O)N[C@@H](CC(N)=O)C(=O)N[C@@H](CO)C(=O)N[C@@H](CC(C)C)C(=O)N[C@@H](CCC(=O)O)C(=O)N[C@@H](CCSC)C(=O)N[C@@H](CO)C(=O)O)[C@@H](C)CC)C(C)C)NC(=O)[C@@H]2CCCN2C(=O)[C@H](CSC2CC(=O)N(CCCCCC(=O)NNC(=O)CCCC[C@@H]3SC[C@@H]4NC(=O)N[C@@H]43)C2=O)NC(=O)[C@H](CCCCNC(=O)CCCC(C)=NOCC(=O)NCC(=O)N[C@@H](CCC(=O)O)C(=O)N[C@@H](CCCCN)C(=O)N[C@@H](CCCCN)C(=O)N[C@@H](Cc2c[nH]c3ccccc23)C(=O)N[C@H](C(=O)N[C@@H](CCCNC(=N)N)C(=O)N[C@@H](CCC(=O)O)C(=O)N[C@@H](Cc2ccc(O)cc2)C(=O)N[C@H](C(=O)N[C@@H](CC(N)=O)C(=O)N[C@@H](CO)C(=O)N[C@@H](CC(C)C)C(=O)N[C@@H](CCC(=O)O)C(=O)N[C@@H](CCSC)C(=O)N[C@@H](CO)C(=O)O)[C@@H](C)CC)C(C)C)NC(=O)[C@H](CCCCN)NC(=O)[C@H](CCCCNC(=O)CCCC(C)=NOCC(=O)NCC(=O)N[C@@H](CCC(=O)O)C(=O)N[C@@H](CCCCN)C(=O)N[C@@H](CCCCN)C(=O)N[C@@H](Cc2c[nH]c3ccccc23)C(=O)N[C@H](C(=O)N[C@@H](CCCNC(=N)N)C(=O)N[C@@H](CCC(=O)O)C(=O)N[C@@H](Cc2ccc(O)cc2)C(=O)N[C@H](C(=O)N[C@@H](CC(N)=O)C(=O)N[C@@H](CO)C(=O)N[C@@H](CC(C)C)C(=O)N[C@@H](CCC(=O)O)C(=O)N[C@@H](CCSC)C(=O)N[C@@H](CO)C(=O)O)[C@@H](C)CC)C(C)C)NC(=O)[C@@H]2CCCN2C(=O)CNC1=O)C(C)C)C(=O)N[C@@H](CC(N)=O)C(=O)N[C@@H](CO)C(=O)N[C@@H](CC(C)C)C(=O)N[C@@H](CCC(=O)O)C(=O)N[C@@H](CCSC)C(=O)N[C@@H](CO)C(=O)O (some centres unmarked) [i[VREY]4-biot]
binding to the surface of unactivated mouse platelets (mouse platelets [2]; resting conditions, flow cytometry): No binding was observed | binding to the surface of mouse platelets, wild type vs CXCR4 knockout (mouse platelets [2]; resting or 10 µg/mL collagen, streptavidin-FITC flow cytometry, n = 3-5): required platelet activation and CXCR4 | Cmax [3]: 1.97 µg/mL

CC[C@H](C)[C@H](NC(=O)[C@H](Cc1ccc(O)cc1)NC(=O)[C@H](CCC(=O)O)NC(=O)[C@H](CCCNC(=N)N)NC(=O)[C@@H](NC(=O)[C@H](Cc1c[nH]c2ccccc12)NC(=O)[C@H](CCCCN)NC(=O)[C@H](CCCCN)NC(=O)[C@H](CCC(=O)O)NC(=O)CNC(=O)CON=C(C)CCCC(=O)NCCCC[C@@H]1NC(=O)[C@H](CCC(=O)O)NC(=O)[C@H](CCCCNC(=O)CCCC(C)=NOCC(=O)NCC(=O)N[C@@H](CCC(=O)O)C(=O)N[C@@H](CCCCN)C(=O)N[C@@H](CCCCN)C(=O)N[C@@H](Cc2c[nH]c3ccccc23)C(=O)N[C@H](C(=O)N[C@@H](CCCNC(=N)N)C(=O)N[C@@H](CCC(=O)O)C(=O)N[C@@H](Cc2ccc(O)cc2)C(=O)N[C@H](C(=O)N[C@@H](CC(N)=O)C(=O)N[C@@H](CO)C(=O)N[C@@H](CC(C)C)C(=O)N[C@@H](CCC(=O)O)C(=O)N[C@@H](CCSC)C(=O)N[C@@H](CO)C(=O)O)[C@@H](C)CC)C(C)C)NC(=O)[C@@H]2CCCN2C(=O)[C@H](CSCC(N)=O)NC(=O)[C@H](CCCCNC(=O)CCCC(C)=NOCC(=O)NCC(=O)N[C@@H](CCC(=O)O)C(=O)N[C@@H](CCCCN)C(=O)N[C@@H](CCCCN)C(=O)N[C@@H](Cc2c[nH]c3ccccc23)C(=O)N[C@H](C(=O)N[C@@H](CCCNC(=N)N)C(=O)N[C@@H](CCC(=O)O)C(=O)N[C@@H](Cc2ccc(O)cc2)C(=O)N[C@H](C(=O)N[C@@H](CC(N)=O)C(=O)N[C@@H](CO)C(=O)N[C@@H](CC(C)C)C(=O)N[C@@H](CCC(=O)O)C(=O)N[C@@H](CCSC)C(=O)N[C@@H](CO)C(=O)O)[C@@H](C)CC)C(C)C)NC(=O)[C@H](CCCCN)NC(=O)[C@H](CCCCNC(=O)CCCC(C)=NOCC(=O)NCC(=O)N[C@@H](CCC(=O)O)C(=O)N[C@@H](CCCCN)C(=O)N[C@@H](CCCCN)C(=O)N[C@@H](Cc2c[nH]c3ccccc23)C(=O)N[C@H](C(=O)N[C@@H](CCCNC(=N)N)C(=O)N[C@@H](CCC(=O)O)C(=O)N[C@@H](Cc2ccc(O)cc2)C(=O)N[C@H](C(=O)N[C@@H](CC(N)=O)C(=O)N[C@@H](CO)C(=O)N[C@@H](CC(C)C)C(=O)N[C@@H](CCC(=O)O)C(=O)N[C@@H](CCSC)C(=O)N[C@@H](CO)C(=O)O)[C@@H](C)CC)C(C)C)NC(=O)[C@@H]2CCCN2C(=O)CNC1=O)C(C)C)C(=O)N[C@@H](CC(N)=O)C(=O)N[C@@H](CO)C(=O)N[C@@H](CC(C)C)C(=O)N[C@@H](CCC(=O)O)C(=O)N[C@@H](CCSC)C(=O)N[C@@H](CO)C(=O)O [i[VREY]4]
affinity of interaction with CXCL12 by HSQC NMR titration (15N-labeled CXCL12): in the micromolar range | effect on binding of anti-CXCL12 antibody clone #79018 to platelets ([4]; n = 8): diminished | effect on binding of anti-CXCL12 antibody K15C to platelets ([4]; n = 10): did not result in reduced binding of K15C | effect on platelet aggregation induced by human plaque homogenate (human platelets [1]): inhibited | effect on collagen-induced platelet aggregation in blood from Cxcl12 wt/wt mice (mouse platelets [5]): diminished | change of i[VREY]4 binding to human platelets on activation with collagen (human platelets [6]): increased | effect on internalization of CXCR4 after CXCL12 exposure (CXCR4): could not be reversed

C=CC(=O)N(C)CCOc1c(N)ncnc1-c1cc(F)cc(NC(=O)c2ccc(C3CC3)cc2F)c1C [remibrutinib]
effect on P-selectin expression and integrin αIIbβ3 activation by CRP-XL combined with CXCL12 (human platelets [7]): reversed

CCL5: recombinant human chemokine CCL5
Kd (CXCL12): 0.578 ± 0.061 µM

CXCL12: recombinant human chemokine CXCL12, platelet agonist
CXCL12 concentration that induced platelet aggregation (human platelets [1]; recombinant CXCL12 alone, n = 5-10): ≥ 100 ng/mL
